Data reported in ChEMBL document CHEMBL3804770 (J Med Chem, 2016).
The source made the active and inactive calls. No cut-off for these calls is given here.

Experiments:
[1] = Dark cytotoxicity against human SKOV3 cells assessed as cell viability after 72 hrs by MTT assay; format: cell-based; conditions: SK-OV-3, 72 h
In short: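 SKOV-3 cells seeded at 5000/well, incubated 24 h, then treated from 2 mM DMSO stocks diluted in medium to final concentrations; kept in the dark 72 h. MTT ([…]) added, formazan dissolved in DMSO, absorbance 570 nm minus 650 nm background; viability as percentage of untreated wells.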

[2] = molecular target: T1, Tubulin (Sus scrofa) (UniProt P02554+P02550); experiment: Induction of porcine brain tubulin polymerization at 30 uM measured every 2 mins for 1 hr by fluorescence analysis in presence of GTP
T1 sequence (P02550 whole entry, looked up): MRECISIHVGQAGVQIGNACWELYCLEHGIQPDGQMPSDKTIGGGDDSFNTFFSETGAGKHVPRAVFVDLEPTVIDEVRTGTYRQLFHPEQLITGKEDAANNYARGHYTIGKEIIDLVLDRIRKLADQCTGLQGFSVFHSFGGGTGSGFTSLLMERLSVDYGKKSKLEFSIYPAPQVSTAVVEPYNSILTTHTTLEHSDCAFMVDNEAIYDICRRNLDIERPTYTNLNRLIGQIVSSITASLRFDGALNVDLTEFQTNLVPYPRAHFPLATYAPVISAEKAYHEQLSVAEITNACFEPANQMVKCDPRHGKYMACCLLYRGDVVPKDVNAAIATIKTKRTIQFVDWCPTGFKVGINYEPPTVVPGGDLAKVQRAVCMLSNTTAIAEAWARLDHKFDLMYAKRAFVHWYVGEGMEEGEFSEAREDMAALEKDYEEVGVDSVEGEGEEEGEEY
T1 sequence (P02554 whole entry, looked up): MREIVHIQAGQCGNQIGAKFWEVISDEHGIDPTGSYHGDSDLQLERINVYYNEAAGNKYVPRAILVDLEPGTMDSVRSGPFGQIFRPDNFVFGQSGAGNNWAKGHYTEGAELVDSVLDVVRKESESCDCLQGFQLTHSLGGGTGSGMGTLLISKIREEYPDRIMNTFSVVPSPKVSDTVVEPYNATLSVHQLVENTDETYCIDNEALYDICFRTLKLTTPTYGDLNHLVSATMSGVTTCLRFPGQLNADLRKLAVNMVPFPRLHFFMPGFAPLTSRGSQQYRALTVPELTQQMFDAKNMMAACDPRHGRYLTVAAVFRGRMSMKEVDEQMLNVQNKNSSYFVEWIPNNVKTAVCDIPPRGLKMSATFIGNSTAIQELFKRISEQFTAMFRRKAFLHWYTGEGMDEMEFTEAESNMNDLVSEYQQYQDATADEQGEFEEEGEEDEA
In short: (§1)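 Fluorescence-based tubulin polymerization kit. Compound in DMSO diluted with water, then combined with tubulin and GTP in buffer at 37 °C. Fluorescence (excitation 360 nm, emission 450 nm) read every 2 min for 1 h.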

[3] = molecular target: T1, Tubulin (Sus scrofa); experiment: Induction of porcine brain tubulin polymerization at 1.5 uM irradiated with 5.6 mW/cm2 of far-red light for 30 mins measured every 2 mins for 1 hr by fluorescence analysis
[4] = Photocytotoxicity against human SKOV3 cells assessed as cell viability incubated for 24 hrs under dark conditions followed by 5.6 mW/cm2 of laser illumination for 30 mins measured after 72 hrs by MTT assay; format: functional, cell-based; conditions: SK-OV-3
In short: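 SKOV-3 cells (5000/well) dosed from 2 mM DMSO stocks diluted in medium; after 24 h dark incubation, plates illuminated uncovered on orbital shaker with 690 nm diode laser, 5.6 mW/cm² for 30 min (10 J/cm²). Incubated a further 72 h, then MTT read at 570 nm with 650 nm background; viability as percentage of untreated controls.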

[5] = Ratio of photocytotoxic IC50 for human SKOV3 cells measured after drug wash out to photocytotoxic IC50 for human SKOV3 cells measured before drug wash out; format: functional, SK-OV-3
[6] = Ratio of compound IC50 to PTX IC50 for dark cytotoxicity against human SKOV3 cells; format: cell-based, SK-OV-3; conditions: read-out: Ratio IC50
[7] = Photocytotoxicity against human SKOV3 cells assessed as cell viability incubated for 24 hrs under dark conditions followed by 5.6 mW/cm2 of laser illumination for 30 mins measured 72 hrs post drug wash out by MTT assay; format: functional, cell-based; conditions: SK-OV-3
In short: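 SKOV-3 cells (5000/well) held 24 h in the dark with drug, illuminated at 690 nm, 5.6 mW/cm², 30 min (10 J/cm²). Medium then replaced with fresh medium to remove released material, followed by 72 h incubation and MTT readout (570 nm, 650 nm background), viability relative to untreated wells.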

[8] = Drug uptake in cytosol of human SKOV3 cells at 0.5 uM after 23 hrs by tubulin tracker green fluorescent dye based confocal microscopy; format: ADME, cell-based, SK-OV-3
In short: (§2)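 SKOV-3 cells grown in α-MEM with 10% bovine growth serum, 2 mM L-glutamine, penicillin/streptomycin and fungizone were seeded on coverslips, cultured 24 h, then exposed to prodrug at 500 nM for 24 h under minimal light. Tubulin tracker green, 1 µM final in HBSS, added 45-60 min at 37 °C, then washed. Confocal imaging: tracker excitation 488 nm/emission 500-550 nm, prodrug excitation 633 nm/emission 650-800 nm, three random fields per treatment.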

[9] = Retention time of the compound at 10 uM by HPLC analysis; format: physicochemical
In short: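 Complete medium containing 10 µM compound held at 37 °C in the dark. Samples were extracted into dichloromethane, dried, and taken up in 5% DMSO in ACN. Isocratic HPLC with 90% ACN/10% 10 mM ammonium acetate at 0.5 mL/min; detection by diode array at 675 nm.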

[10] = Drug uptake in nucleus of human SKOV3 cells at 0.5 uM after 23 hrs by tubulin tracker green fluorescent dye based confocal microscopy; format: ADME, cell-based; conditions: sk-ov-3, 23 h; in short: as §2
[11] = molecular target: T1, Tubulin (Sus scrofa); experiment: Induction of porcine brain tubulin polymerization at 3 uM after 40 mins by fluorescence analysis in presence of GTP; in short: as §1
[12] = nOctanol-phosphate buffer partition coefficient, log D of the compound at pH 7.4 incubated for 3 hrs in dark condition by fluorimeter; format: physicochemical; conditions: octanol/water, pH 7.4, 3 h
[13] = Drug degradation in complete medium at 10 uM after 96 hrs by HPLC analysis under dark conditions
[14] = Drug degradation […] at 10 uM after 24 hrs by HPLC analysis under dark conditions; format: physicochemical; conditions: read-out: Drug degradation
In short: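 10 μM solution in complete cell culture medium, made from DMSO stock, kept at 37 °C in the dark. Aliquots taken at 0, 2, 24, 48, 96 and 168 h, extracted with dichloromethane, reconstituted in 5% DMSO in ACN. Analysed by isocratic HPLC (90% ACN/10% 10 mM ammonium acetate, 0.5 mL/min); remaining percentage versus t = 0, three experiments.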

[15] = Retention time of the compound in DMSO treated with (Pc-(L-PTX)2) by mass spectroscopy/HPLC analysis; format: physicochemical

| Retention_time [15] | SMILES | IC50 [1] | Activity [2] | Activity [3] | IC50 [4] | Ratio IC50 [5] | selectivity ratio [6] | IC50 [7] | Drug uptake [8] | Retention_time [9] | Drug uptake [10] | Activity [11] | logD [12] | degraded at 96 h, 10 µM [13] | degraded at 24 h, 10 µM [14] |
| --- | --- | --- | --- | --- | --- | --- | --- | --- | --- | --- | --- | --- | --- | --- | --- |
| – | CC(=O)O[C@H]1C(=O)[C@@]2(C)[C@H]([C@H](OC(=O)c3ccccc3)[C@]3(O)C[C@H](OC(=O)[C@H](OC(=O)/C=C/N4CCN(CCO[Si]5(OCCN6CCN(/C=C/C(=O)O[C@@H](C(=O)O[C@H]7C[C@@]8(O)[C@@H](OC(=O)c9ccccc9)[C@@H]9[C@]%10(OC(C)=O)CO[C@@H]%10C[C@H](O)[C@@]9(C)C(=O)[C@H](OC(C)=O)C(=C7C)C8(C)C)[C@@H](NC(=O)c7ccccc7)c7ccccc7)CC6)n6c7c8ccccc8c6/N=C6N=C(/N=c8/c9ccccc9/c(n85)=N/C5=NC(=N\7)/c7ccccc75)c5ccccc5\6)CC4)[C@@H](NC(=O)c4ccccc4)c4ccccc4)C(C)=C1C3(C)C)[C@]1(OC(C)=O)CO[C@@H]1C[C@@H]2O | 910 nM | inactive | Active | 3.9 nM | 23 | 190 | 89 nM | Active | 32 min | Not Active | inactive | > 3.1 | < 7% | – |
| – | CC(=O)O[C@H]1C(=O)[C@@]2(C)[C@H](O)C[C@@H]3OC[C@]3(OC(C)=O)[C@@H]2[C@@H](OC(=O)c2ccccc2)[C@]2(O)C[C@@H](OC(=O)[C@@H](OC(=O)CCC(=O)N3CCN(CCO[Si]4(OCCN5CCN(C(=O)CCC(=O)O[C@@H](C(=O)O[C@@H]6C[C@@]7(O)[C@H](OC(=O)c8ccccc8)[C@H]8[C@@]9(OC(C)=O)CO[C@H]9C[C@@H](O)[C@]8(C)C(=O)[C@H](OC(C)=O)C(=C6C)C7(C)C)[C@H](NC(=O)c6ccccc6)c6ccccc6)CC5)n5c6c7ccccc7c5/N=C5N=C(/N=c7/c8ccccc8/c(n74)=N/C4=NC(=N\6)/c6ccccc64)c4ccccc4\5)CC3)[C@H](NC(=O)c3ccccc3)c3ccccc3)C(C)=C1C2(C)C (some centres undefined) | 1280 nM | inactive | inactive | 24 nM | 2 | 270 | 53 nM | Active | 21 min | Not Active | inactive | > 3.1 | 14% | 4% |
| 11 min | CC(=O)O[C@H]1C(=O)[C@@]2(C)[C@H]([C@H](OC(=O)c3ccccc3)[C@]3(O)C[C@H](OC(=O)[C@H](O)[C@@H](NC(=O)c4ccccc4)c4ccccc4)C(C)=C1C3(C)C)[C@]1(OC(C)=O)CO[C@@H]1C[C@@H]2O [PACLITAXEL] | 4.7 nM | – | – | – | – | – | – | – | – | – | – | – | – | – |
